The test system of series [1] is Mus musculus. In words: Anticonvulsant activity in Swiss albino mouse assessed as protection against subcutaneous pentylenetetrazole-induced seizures at 100 mg/kg, ip administered 4 hrs prior to PTZ challenge and measured after 30 mins. It is filed as functional. An outline of the steps:
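Male Swiss Albino mice (25–30 g), 6 per group, dosed i.p. with drugs in sterile saline, then challenged with PTZ 85 mg/kg s.c. (CD97), given at 10 ml/kg, 0.5 h or 4 h later. Each animal is observed singly for seizures. Protection is scored as protected/total animals.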

Series [2] concerns the target T1, Prostaglandin G/H synthase 1 (Ovis aries) (UniProt P05979).
T1 sequence (whole entry): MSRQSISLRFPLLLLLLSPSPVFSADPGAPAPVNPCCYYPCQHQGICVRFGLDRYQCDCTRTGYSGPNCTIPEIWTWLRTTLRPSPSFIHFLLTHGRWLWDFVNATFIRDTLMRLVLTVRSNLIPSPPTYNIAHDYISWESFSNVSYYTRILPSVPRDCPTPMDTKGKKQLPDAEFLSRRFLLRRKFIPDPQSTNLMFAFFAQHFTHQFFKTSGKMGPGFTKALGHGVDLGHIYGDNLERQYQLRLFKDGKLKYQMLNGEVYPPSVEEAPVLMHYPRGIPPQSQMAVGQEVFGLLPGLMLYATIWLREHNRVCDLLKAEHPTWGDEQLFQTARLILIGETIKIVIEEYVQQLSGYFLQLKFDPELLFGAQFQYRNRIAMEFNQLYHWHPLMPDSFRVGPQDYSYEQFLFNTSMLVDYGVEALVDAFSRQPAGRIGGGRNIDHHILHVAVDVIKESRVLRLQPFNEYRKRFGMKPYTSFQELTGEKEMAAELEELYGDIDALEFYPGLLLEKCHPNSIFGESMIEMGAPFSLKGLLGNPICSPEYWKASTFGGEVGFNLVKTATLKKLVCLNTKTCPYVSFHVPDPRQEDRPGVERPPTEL
In words: Inhibition of ovine COX1 at 10 uM using arachidonic acid as substrate preincubated for 5 mins followed by substrate addition and measured after 2 mins by ADPH probe-based fluorescence assay relative to control. An outline of the steps:
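Kit assay in 100 mM Tris-HCl pH 8.0. Enzyme, heme and inhibitor (DMSO stocks) are incubated 5 min at room temperature. ADPH is added, then arachidonic acid starts the reaction. After 2 min, fluorescence is read at ex 535/em 590 nm. Percent inhibition is taken versus the 100% activity well, background wells included. IC50 is derived from percentage inhibition, mean of three independent experiments.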

For series [3], the system named is Mus musculus. Briefly: Anticonvulsant activity in Swiss albino mouse assessed as protection against subcutaneous pentylenetetrazole-induced seizures at 5 mg/kg, ip administered 3 hrs prior to PTZ challenge and measured after 30 mins. The class given is functional. The following applies: in the assay text read “30 mg/kg” for “5 mg/kg”. An outline of the steps:
(§1)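 Mice get a single i.p. dose, then PTZ 85 mg/kg s.c. at 0.5, 1, 2, 3, 4 or 6 h after dosing. Seizure protection is recorded at each interval as percentage of six Swiss Albino mice protected.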

Series [4] deals with Rattus norvegicus. In words: Toxicity in Wistar rat assessed as platelet level at 200 mg/kg, po for 14 days (reference value: 1119 +/- 142.9 10^3/mm3). It is filed as organism-based. The following applies: in vivo, 336 h.
Series [5] has as its system Rattus norvegicus. In words: Toxicity in Wistar rat assessed as effect on SGPT level at 200 mg/kg, po for 14 days. It is filed as organism-based. The following applies: in vivo, 336 h. An outline of the steps:
(§2)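 Normal Wistar rats are given 200 mg/kg orally for 14 days, with vehicle-treated controls. Serum liver markers (SGOT, SGPT, ALP, total protein, total bilirubin) and renal markers (urea, creatinine, uric acid) are then measured, mean ± S.D.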

Series [6] has as its system Rattus norvegicus. Briefly: Toxicity in Wistar rat assessed as hemoglobin level at 200 mg/kg, po for 14 days (reference value: 12.87 +/- 0.6 g/dl). It is filed as organism-based. The following applies: in vivo, 336 h.
The subject of series [7] is Rattus norvegicus. Briefly: Toxicity in Wistar rat assessed as effect on creatinine level at 200 mg/kg, po for 14 days. The class given is organism-based. The following applies: in vivo, 336 h. In a few lines: as §2
Series [8] concerns Rattus norvegicus. In words: Toxicity in Wistar rat assessed as effect on calcium level at 200 mg/kg, po for 14 days. It is filed as organism-based. The following applies: in vivo, 336 h.
Series [9] has as its system Rattus norvegicus. Briefly: Toxicity in Wistar rat assessed as eosinophil level at 200 mg/kg, po for 14 days (reference value: 2.67 +/- 0.58%). It is filed as organism-based. The following applies: in vivo, 336 h.
Series [10] deals with Rattus norvegicus. In words: Toxicity in Wistar rat assessed as effect on alkaline phosphatase level at 200 mg/kg, po for 14 days. The following applies: in vivo, 336 h. It is filed as organism-based. An outline of the steps: as §2
Series [11] deals with Rattus norvegicus. Briefly: Cognitive enhancing effect in ip dosed PTZ-kindled Wistar rat assessed as exploration preference by novel object recognition test (reference value: 5.7%). It is filed as functional.
Series [12] relates to Mus musculus. Briefly: Anticonvulsant activity in Swiss albino mouse assessed as protection against subcutaneous pentylenetetrazole-induced seizures at 5 mg/kg, ip administered 1 hr prior to PTZ challenge and measured after 30 mins. It is filed as functional. The following applies: in the assay text read “30 mg/kg” for “5 mg/kg”. An outline of the steps: as §1
The subject of series [13] is Rattus norvegicus. In words: Anxiolytic activity in ip dosed PTZ-kindled Wistar rat assessed as time spent in dark zone by light-dark test (reference value: 96.9 +/- 1.25%). The class given is functional.
The subject of series [14] is Rattus norvegicus. Briefly: Toxicity in Wistar rat assessed as neutrophil level at 200 mg/kg, po for 14 days (reference value: 17.33 +/- 3.21%). It is filed as organism-based. The following applies: in vivo, 336 h.
Series [15] relates to Rattus norvegicus. Briefly: Toxicity in Wistar rat assessed as effect on blood urea level at 200 mg/kg, po for 14 days. It is filed as organism-based. The following applies: in vivo, 336 h. In a few lines:
as §2

Series [16] relates to Rattus norvegicus. Briefly: Toxicity in Wistar rat assessed as effect on sodium level at 200 mg/kg, po for 14 days. The class given is organism-based. The following applies: in vivo, 336 h.

Molecules are shown by their SMILES. Activity calls are given as the source filed them. The rule behind the calls is not given here.

Take `Cc1ccc(NC(=S)NNC(=O)Nc2ccc(S(C)(=O)=O)cc2)cc1`: the Activity in [1] was 83%; in [3] it was 83%; in series [4], 990 ×10³ /mm3; in [5], “Non-Toxic”; in [6] it was 14.15 g/dL; in series [7], “Non-Toxic”. The Activity entry in series [8] is listed as “Non-Toxic”; in [9], 2.5%; in series [10], “Non-Toxic”; in series [11], 3.9%; in series [12], 67%; in series [13] it was 86.6%. The Activity in [14] is on record as 21.5%; in series [15], “Non-Toxic”; in [16], “Non-Toxic”. In addition, in series [2], the inhibition entry is “inactive”.

(Values after ChEMBL document CHEMBL4152211, “Discovery of novel Methylsulfonyl phenyl derivatives as potent human Cyclooxygenase-2 inhibitors with effective anticonvulsant action: Design, synthesis, in-silico, in-vitro and in-vivo evaluation” (Eur J Med Chem, 2018).)
